Data published in ChEMBL document CHEMBL1141098, “Molecular modeling of wild-type and D816V c-Kit inhibition based on ATP-competitive binding of ellipticine derivatives to tyrosine kinases” (J Med Chem, 2005).

How the values were obtained:
[1] = target: Fibroblast growth factor receptor 3 (Homo sapiens, UniProt P22607); assay: Inhibitory activity against Fibroblast growth factor receptor 3
Outline: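 Commercially supplied FGFR3 enzyme. Value is the IC50 for inhibition of kinase activity.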

[2] = target: Mast/stem cell growth factor receptor Kit (Homo sapiens, UniProt P10721); assay: Inhibitory concentration against c-Kit wild type expressed in recombinant baculovirus
[3] = target: Mast/stem cell growth factor receptor Kit (Homo sapiens, UniProt P10721, D816V); assay: Inhibitory concentration against c-Kit D816V type expressed in recombinant baculovirus
Outline: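 Recombinant c-Kit D816V expressed in baculovirus-infected High Five cells (MOI 10, harvested 90 h), purified by ion exchange then Ni affinity chromatography. ELISA on poly-Glu/Tyr (1:4)-coated wells; 10 nM final enzyme in 10 mM MgCl2, 1 mM MnCl2, 1 mM vanadate, 20 mM HEPES pH 7.3, BSA; 15 min at 25 °C, EDTA stop. Anti-phosphotyrosine-HRP detection, OPD, absorbance 492 nm; IC50 from inhibition.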

Sequence of Mast/stem cell growth factor receptor Kit (Homo sapiens, UniProt P10721, D816V) (P10721 26-976 D816V limits assumed): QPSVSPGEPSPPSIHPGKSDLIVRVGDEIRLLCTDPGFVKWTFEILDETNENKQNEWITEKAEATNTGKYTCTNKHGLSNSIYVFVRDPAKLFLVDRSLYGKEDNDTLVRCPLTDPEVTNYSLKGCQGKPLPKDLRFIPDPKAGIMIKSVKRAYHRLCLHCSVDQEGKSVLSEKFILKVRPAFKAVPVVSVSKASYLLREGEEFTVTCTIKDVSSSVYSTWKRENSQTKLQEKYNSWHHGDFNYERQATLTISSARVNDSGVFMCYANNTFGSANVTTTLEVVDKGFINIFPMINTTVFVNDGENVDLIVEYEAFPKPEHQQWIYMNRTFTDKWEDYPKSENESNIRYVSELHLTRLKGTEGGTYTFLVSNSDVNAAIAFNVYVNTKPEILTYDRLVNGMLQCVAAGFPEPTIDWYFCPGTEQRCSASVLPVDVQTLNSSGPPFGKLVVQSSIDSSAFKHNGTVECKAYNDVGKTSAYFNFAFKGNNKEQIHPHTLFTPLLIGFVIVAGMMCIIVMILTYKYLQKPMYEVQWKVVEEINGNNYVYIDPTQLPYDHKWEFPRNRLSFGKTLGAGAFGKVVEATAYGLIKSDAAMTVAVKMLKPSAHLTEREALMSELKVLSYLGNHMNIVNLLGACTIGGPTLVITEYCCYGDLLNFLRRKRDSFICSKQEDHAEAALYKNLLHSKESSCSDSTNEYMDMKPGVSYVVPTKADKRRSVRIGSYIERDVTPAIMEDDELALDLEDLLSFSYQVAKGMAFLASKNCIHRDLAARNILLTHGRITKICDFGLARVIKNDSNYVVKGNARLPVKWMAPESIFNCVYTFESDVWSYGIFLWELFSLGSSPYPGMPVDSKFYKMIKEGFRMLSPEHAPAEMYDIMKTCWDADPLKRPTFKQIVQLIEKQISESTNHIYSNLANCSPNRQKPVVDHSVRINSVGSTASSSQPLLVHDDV
Sequence of Fibroblast growth factor receptor 3 (P22607 whole entry): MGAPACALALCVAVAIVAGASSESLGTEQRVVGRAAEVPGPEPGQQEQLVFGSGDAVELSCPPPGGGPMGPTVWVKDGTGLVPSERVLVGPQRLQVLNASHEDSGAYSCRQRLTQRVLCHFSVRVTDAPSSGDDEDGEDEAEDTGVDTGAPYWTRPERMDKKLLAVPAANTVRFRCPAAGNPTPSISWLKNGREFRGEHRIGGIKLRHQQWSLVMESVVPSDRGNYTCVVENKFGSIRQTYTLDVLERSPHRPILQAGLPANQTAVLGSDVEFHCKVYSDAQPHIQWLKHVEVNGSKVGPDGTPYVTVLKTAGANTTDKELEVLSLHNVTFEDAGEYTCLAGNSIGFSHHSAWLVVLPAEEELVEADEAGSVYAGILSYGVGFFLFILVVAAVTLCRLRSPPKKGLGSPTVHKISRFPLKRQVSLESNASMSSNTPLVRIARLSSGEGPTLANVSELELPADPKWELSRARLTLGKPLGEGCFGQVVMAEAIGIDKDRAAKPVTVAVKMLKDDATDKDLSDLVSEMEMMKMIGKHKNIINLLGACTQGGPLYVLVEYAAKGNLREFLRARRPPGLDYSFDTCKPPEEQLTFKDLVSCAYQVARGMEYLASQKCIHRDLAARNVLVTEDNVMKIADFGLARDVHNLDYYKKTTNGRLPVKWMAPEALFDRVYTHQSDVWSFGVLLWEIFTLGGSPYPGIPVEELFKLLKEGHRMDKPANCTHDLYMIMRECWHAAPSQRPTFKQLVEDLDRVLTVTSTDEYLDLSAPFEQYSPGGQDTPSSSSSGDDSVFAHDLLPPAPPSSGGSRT
Sequence of Mast/stem cell growth factor receptor Kit (Homo sapiens, UniProt P10721) (P10721 whole entry): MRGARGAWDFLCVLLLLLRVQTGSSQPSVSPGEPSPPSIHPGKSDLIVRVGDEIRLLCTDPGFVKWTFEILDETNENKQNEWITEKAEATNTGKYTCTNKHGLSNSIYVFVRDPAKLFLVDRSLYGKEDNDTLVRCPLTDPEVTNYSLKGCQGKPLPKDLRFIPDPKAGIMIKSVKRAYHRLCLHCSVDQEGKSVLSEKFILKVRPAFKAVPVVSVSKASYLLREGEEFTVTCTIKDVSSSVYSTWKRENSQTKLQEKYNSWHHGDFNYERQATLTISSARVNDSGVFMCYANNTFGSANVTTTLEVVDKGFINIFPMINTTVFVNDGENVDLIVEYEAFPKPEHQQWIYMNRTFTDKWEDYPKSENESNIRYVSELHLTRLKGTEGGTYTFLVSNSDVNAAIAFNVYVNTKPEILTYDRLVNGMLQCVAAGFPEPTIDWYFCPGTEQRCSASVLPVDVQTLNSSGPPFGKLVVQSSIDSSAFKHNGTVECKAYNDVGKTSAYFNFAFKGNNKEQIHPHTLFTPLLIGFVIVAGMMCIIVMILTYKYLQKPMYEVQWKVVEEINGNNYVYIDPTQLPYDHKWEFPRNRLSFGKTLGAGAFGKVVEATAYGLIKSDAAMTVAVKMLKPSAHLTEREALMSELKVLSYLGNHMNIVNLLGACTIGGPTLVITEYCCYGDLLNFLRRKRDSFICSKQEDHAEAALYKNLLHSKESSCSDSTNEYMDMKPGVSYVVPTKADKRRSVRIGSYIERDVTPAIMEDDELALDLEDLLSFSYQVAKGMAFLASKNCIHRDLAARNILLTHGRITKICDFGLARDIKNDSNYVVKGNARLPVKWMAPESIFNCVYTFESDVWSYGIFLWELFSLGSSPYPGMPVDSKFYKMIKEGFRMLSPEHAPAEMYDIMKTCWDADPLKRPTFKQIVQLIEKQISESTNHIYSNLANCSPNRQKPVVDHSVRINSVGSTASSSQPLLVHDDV

Compound	IC50 [1] [µM]	IC50 [2] [µM]	IC50 [3] [µM]
Cc1c2cc[n+](C)cc2c(C)c2c1[nH]c1ccc(O)cc12	0.5	0.4	0.4
Cc1c2ccncc2c(C)c2c1[nH]c1ccc(Br)cc12		> 10	> 10
CCN(CC)CC[n+]1ccc2c(C)c3[nH]c4ccc(O)cc4c3c(C)c2c1		0.45	0.3
CCN(CC)CCCNc1nccc2c(C)c3[nH]c4ncccc4c3cc12		2.3	1.9
COc1ccc2[nH]c3c(C)c4ccncc4c(C)c3c2c1		0.8	0.6
Cc1c2ccncc2c(C)c2c1[nH]c1ccc(O)cc12	0.4	0.4	0.4
CCN(CC)CCCNc1nccc2c(C)c3[nH]c4ccc(OC)cc4c3cc12		2.5	2
CCN(CC)CCCNc1nccc2c(C)c3[nH]c4ccc(O)cc4c3c(C)c12		1.4	1.2
CCN(CC)CCCNc1nccc2c(C)c3c(c(C)c12)c1cc(O)ccc1n3C	1.4	2.5	3.6
Cc1c2ccncc2c(C)c2c1[nH]c1ccccc12 [ELLIPTECINE]		> 10	> 10
